# This is a sample that favours compounds with a hit; in the whole collection about 2.1% have one here.
# HTR2A ag: mouse Htr2a agonists via beta-arrestin recruitment, primary screen, cell-based, luminescence; 5-hydroxytryptamine receptor 2A (Mus musculus), P35363; CHO-K1 mHTR2A beta-arrestin complementation; percent of 30 µM serotonin response; activation, % at 7.6 µM; hit rate 0.66% among 360,000; AID 624169, 2012;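 active = activation above a run cutoff, the mean activation of all tested compounds plus 3 SD, cut at about 14% in these data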;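 also: 0% = plate median of compound wells and 100% = 30 µM serotonin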
# Target sequence (P35363 whole entry, looked up): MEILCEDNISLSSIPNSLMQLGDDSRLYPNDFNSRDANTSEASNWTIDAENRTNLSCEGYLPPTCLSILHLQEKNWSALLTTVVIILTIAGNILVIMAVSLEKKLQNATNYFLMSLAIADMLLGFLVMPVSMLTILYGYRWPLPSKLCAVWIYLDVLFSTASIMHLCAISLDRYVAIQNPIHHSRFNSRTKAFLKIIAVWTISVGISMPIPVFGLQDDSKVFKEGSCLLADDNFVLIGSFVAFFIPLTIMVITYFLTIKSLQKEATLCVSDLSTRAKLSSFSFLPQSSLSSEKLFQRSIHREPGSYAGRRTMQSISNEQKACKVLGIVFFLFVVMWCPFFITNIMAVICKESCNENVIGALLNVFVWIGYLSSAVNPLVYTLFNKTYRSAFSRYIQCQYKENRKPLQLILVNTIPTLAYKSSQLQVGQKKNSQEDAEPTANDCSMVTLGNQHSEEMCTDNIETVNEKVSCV
# APJ antag: antagonists of human apelin receptor APJ, primary screen, CHO-K1 cells, beta-arrestin complementation, luminescence; P35414; inhibition, % at 20 µM; hit rate 0.32% among 330,000; AID 2521, 2010;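 active = inhibition above about 40% at 20 µM, limit read from the data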;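 also: cells challenged with 10 nM apelin-13 agonist together with compound; plate controls were apelin-13 plus DMSO wells for no effect and DMSO wells lacking apelin-13 for full effect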
# CXCR6 inh: CXCR6 receptor inhibitors, primary screen, cell-based, beta-arrestin, luminescence, CHO-K1 PathHunter, 1536-well; C-X-C chemokine receptor type 6 (Homo sapiens), O00574; inhibition, % at 20 µM; hit rate 0.36% among 360,000; AID 602244, 2012; in the data active = inhibition above about 34%, passing the limit was not always enough;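 also: antagonist mode with CXCL16 agonist at 10 nM final; 0% = 10 nM CXCL16 with DMSO and 100% = unstimulated wells without agonist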
# CCR6 antag: CCR6 receptor antagonists, primary screen, cell-based, CHO-K1, luminescence, beta-arrestin, uHTS | C-C chemokine receptor type 6 (Homo sapiens), P51684 | CHO-K1 CCR6 PathHunter beta-arrestin, CCL20-stimulated | inhibition, % at 20 µM | hit rate 0.49% among 340,000;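 active = compounds whose inhibition of the agonist-driven luminescence signal at 20 µM reaches about 50%, limit read from the data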;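 also: cells stimulated with CCL20 at 14 nM final; plate controls were DMSO with CCL20 for no effect and DMSO without agonist for full effect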
# EBI2 block: EBI2 receptor antagonists, beta-arrestin recruitment, primary screen, cell-based, luminescence, 7a,25-OHC stimulation, uHTS | G-protein coupled receptor 183 (Homo sapiens), P32249 | 7a,25-OHC stimulated | inhibition, % at 5 µM | hit rate 0.81% among 360,000; in the data active = inhibition above about 38%;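 also: enzyme fragment complementation signal reports receptor beta-arrestin coupling in cells; 0% = agonist plus DMSO wells and 100% = wells without agonist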
# APJ agonist: agonists of human apelin receptor APJ, primary screen, CHO-K1 cells, PathHunter beta-arrestin, luminescence. P35414. 0% DMSO wells, 100% apelin. activation, % at 20 µM. hit rate 0.11% among 330,000. AID 2520, 2010;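 active = activation more than six SD over the plate average, tested at 20 µM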;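 also: 0% = DMSO alone and 100% = apelin-13 at 10 nM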
#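 Test system – PathHunter CHO-K1 APJ (AGTRL-1) beta-arrestin reporter cells · Input – 1000 cells/well · Compound – single test compound dose, 20 µM final, 1% DMSO · Times – compound stimulation 90 min at 25 °C, detection 60 min · Technique – beta-gal luminescence · Read-out basis – APJ–arrestin association signal · Control set – negative DMSO alone, positive Apelin-13 at 10 nM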
# The depositor's hits bear a star; / = no result given.
SMILES,HTR2A ag,APJ antag,CXCR6 inh,CCR6 antag,EBI2 block,APJ agonist
Cc1onc(-c2ccccc2Cl)c1C(=O)N1C=CC(C(F)(F)Cl)=NCC1,24*,17,-6,9,-7,0
On1ccccc1=S,-26,/,75*,83*,37,/
COc1ccc(C(=O)N=c2sc3c(C)ccc(OC)c3n2C)cc1OC,12,-27,6,10,12,4
CC(=O)c1nn(-c2cccc(Br)c2)cc1C(=O)c1ccc2ccccc2c1,5,-2,-3,4,-8,-3
N#CCCN1CCCc2cc(N=Nc3ccc(C(F)(F)F)cc3)ccc21,-8,30,17,30,56*,-6
O=C(N/N=C/c1cc([N+](=O)[O-])ccc1O)c1ccc2c(c1)OCCO2,-5,6,6,33,76*,-1
N#C/C(=C\c1ccc(-c2cccc([N+](=O)[O-])c2)o1)C(=O)Nc1nc(-c2cccs2)cs1,2,30,30,84*,4,-7
COc1ccc(NC(=O)c2ccc(-n3cccn3)nc2)cc1,0,14,-2,9,12,-4
CC1=NN(C(=O)c2ccc(Cl)cc2)C(O)(c2ccccc2)C1 (stereo not given),-7,15,18,55*,1,-5
CCC(O)(CC)C(=O)N/N=C/c1cc(Br)cc(Br)c1O,-24,8,14,23,64*,-8
COc1ccc(C(=O)CC(=O)C(=O)Nc2ccc(Cl)cc2)cc1,1,/,18,53*,-12,/
O=[N+]([O-])c1cc(CN2CCN(c3ccccc3)CC2)c(O)c2ncccc12,-4,-2,56*,75*,17,-3
O=C(CSCc1ccc(Cl)cc1)Nc1ccc(-c2nnc(-c3ccccc3)o2)cc1,3,45*,-17,-14,-19,1
O=C(c1cccs1)N(CCN1CCCCC1)CC1CCCN(C2CCCC2)C1 (stereo not given),-8,13,8,0,-10,-2
O=C(CSc1cccc(C(F)(F)F)c1)NC(=O)c1ccccc1,5,2,3,7,-5,1
COc1ccccc1N1C(=O)CC(Sc2nccc(C)n2)C1=O (stereo not given),12,10,-4,1,-13,-3
CNc1cc(-c2ccc(OC)nc2)ncn1,5,/,-6,/,-10,/
CCOc1ccc(-c2nc(N)ncc2Oc2ccc(OC)cc2)c(O)c1,4,5,7,16,27,-2
CCn1c(C)cc2c(c1=O)C(c1ccc3c(c1)OCO3)C(C#N)=C(N)O2 (stereo not given),15*,16,2,0,-8,-4
Cc1cc(Br)c2c(c1)/C(=C/C(=O)c1cccs1)C(=O)N2,5,-52,-2,2,34,2
COc1cc2c(=O)n(CCC(=O)NCC3CCCO3)c(=O)n(CC(=O)Nc3ccccc3C)c2cc1OC (stereo not given),8,16,-10,-9,4,-2
CC(=O)OC[C@]12CC[C@H]3[C@@](C)(CC[C@H]4C(C)(C)CCC[C@]34C)[C@@H]1C[C@H](C1=CC(=O)O[C@@H]1OC(C)=O)O2,/,0,/,/,/,11*
COc1cc(/C=C2\CC/C(=C\c3cc(OC)c(O)c(OC)c3)C2=O)cc(OC)c1O,3,-6,42*,55*,23,-3
CCc1ccccc1N(C(=O)Cn1nnc2ccccc21)C(C(=O)NCCOC)c1ccco1 (stereo not given),-4,-22,-8,1,-4,5
Cc1cccc2c1cnn2C(=O)Nc1ccccc1Br,7,-4,-4,8,-9,1
SMILES,HTR2A ag,APJ antag,CXCR6 inh,CCR6 antag,EBI2 block,APJ agonist
CCC(C)C(=O)N1c2ccccc2C(=C2SC(C(=O)OC)=C(C(=O)OC)S2)C(=S)C1(C)C (stereo not given),-1,39,23,43,52*,-9
COc1cc(N(C)C)ccc1C=c1c2ccccc2n2c1cc(-c1ccccc1)[n+]2C,-2,/,60*,65*,32,/
Cc1ccc(-c2nnc(SCC(=O)NNC(=O)COc3cccc4ccccc34)n2C)cc1,/,-4,/,/,/,-4
N=C1/C(=C\c2ccc(-c3ccc(C(=O)O)cc3)o2)C(=O)N=C2SC=C(c3ccccc3)N12,-3,/,34,53*,14,/
CCOC(=O)c1c(N)sc(-c2ccccc2)c1C,-3,2,12,59*,6,-5
Cc1c(NC(=O)COC(=O)/C=C/c2ccc(Cl)cc2)c(=O)n(-c2ccccc2)n1C,-1,8,-1,2,16,-2
COc1ccc(S(=O)(=O)n2oc(=O)cc2-c2ccccc2)cc1OC,-1,-6,4,6,-4,-2
CCOC(=O)C1(C)CCCCN1C(=O)c1ccc(N(C)C)cc1 (stereo not given),5,/,-1,/,-6,/
O=C1N=c2ccccc2=C1c1sc(NS(=O)(=O)Cc2ccccc2)nc1O,1,13,10,76*,9,-6
CCOC(=O)C1CCCN(C(=O)COc2ccc(C(=O)c3ccccc3)cc2)C1 (stereo not given),2,-11,2,12,-7,0
CCC1=NN(C(=O)c2ccc(Cl)cc2)C(O)(c2ccc(C)cc2)C1 (stereo not given),-7,29,34,64*,-4,1
COc1ccc(NC(=O)C23CCC(C)(C(=O)O2)C3(C)C)cc1 (stereo not given),0,-18,-8,-15,-6,-1
O=C(Nc1cccc2ncccc12)C(c1ccccc1)c1ccccc1,1,13,3,11,20,-4
COc1cc(/C=C2\SC(=S)N(c3cccnc3)C2=O)ccc1O,0,53*,65*,75*,6,-9
COc1ccc(OCCC(=O)OCC(=O)Nc2ccc(Br)cc2)cc1,-1,-3,-2,10,4,-2
